From ChEMBL document CHEMBL1141487, “Alpha,Beta-cyclic-beta-benzamido hydroxamic acids: Novel oxaspiro[4.4]nonane templates for the discovery of potent, selective, orally bioavailable inhibitors of tumor necrosis factor-alpha converting enzyme (TACE)” (Bioorg Med Chem Lett, 2008)

What was measured:
[1] = Half life in Sprague-Dawley rat at 5 mg/kg, iv; assay type: ADME, organism-based; parameters: dose 5 mg/kg, route intravenous; conditions: in vivo
Outline: (§1)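 Sprague–Dawley rats dosed 5 mg/kg iv and 5 mg/kg orally as n-in-1 cassette. Plasma levels measured by LC/MS/MS.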

[2] = Clearance in Sprague-Dawley rat at 5 mg/kg, iv; assay type: ADME, organism-based; parameters: dose 5 mg/kg, route intravenous; conditions: in vivo; outline: as §1
[3] = molecular target: Disintegrin and metalloproteinase domain-containing protein 17 (Sus scrofa, UniProt O77636)
[4] = AUC in Sprague-Dawley rat at 5 mg/kg, po; assay type: ADME, organism-based; parameters: dose 5 mg/kg, route oral; conditions: plasma; outline: as §1
[5] = molecular target: Matrix metalloproteinase-9 (Homo sapiens, UniProt P14780); test: Inhibition of MMP9
[6] = Apparent permeability across human Caco-2 cells; assay type: ADME, cell-based
[7] = Volume of distribution at steady state in Sprague-Dawley rat at 5 mg/kg, iv; assay type: ADME, organism-based; parameters: dose 5 mg/kg, route intravenous; conditions: in vivo, read-out: Vdss; outline: as §1
Interstitial collagenase = molecular target: T1, Interstitial collagenase (Homo sapiens, UniProt P03956); test: Inhibition of MMP1
T1 sequence (P03956 whole entry): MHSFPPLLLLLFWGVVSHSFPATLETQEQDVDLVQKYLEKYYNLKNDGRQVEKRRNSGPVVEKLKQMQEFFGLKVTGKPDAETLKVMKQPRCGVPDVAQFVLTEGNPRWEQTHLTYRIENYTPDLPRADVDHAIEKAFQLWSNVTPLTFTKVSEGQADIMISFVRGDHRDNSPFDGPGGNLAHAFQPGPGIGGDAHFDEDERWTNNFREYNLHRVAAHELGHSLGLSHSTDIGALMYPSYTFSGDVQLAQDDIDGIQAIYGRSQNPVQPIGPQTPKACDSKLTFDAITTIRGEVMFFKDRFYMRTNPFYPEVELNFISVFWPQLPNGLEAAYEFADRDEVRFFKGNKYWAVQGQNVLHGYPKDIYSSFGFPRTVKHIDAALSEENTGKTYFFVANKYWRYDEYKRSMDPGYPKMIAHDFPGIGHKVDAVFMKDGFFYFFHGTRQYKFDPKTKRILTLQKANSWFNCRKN

[8] = Tmax in Sprague-Dawley rat at 5 mg/kg, po; assay type: ADME, organism-based; parameters: dose 5 mg/kg, route oral; conditions: in vivo; outline: as §1
[9] = Bioavailability in Sprague-Dawley rat at 5 mg/kg, po; assay type: ADME, organism-based; conditions: in vivo; outline: as §1
[10] = AUC in Sprague-Dawley rat at 5 mg/kg, iv; assay type: ADME, organism-based; parameters: dose 5 mg/kg, route intravenous; conditions: plasma; outline: as §1
[11] = Half life in Sprague-Dawley rat at 5 mg/kg, po; assay type: ADME, organism-based; parameters: dose 5 mg/kg, route oral; conditions: in vivo; outline: as §1
[12] = molecular target: 72 kDa type IV collagenase (Homo sapiens, UniProt P08253); test: Inhibition of MMP2
Blood = test: Inhibition of LPS-induced TNFalpha production in human whole blood; assay type: functional, tissue-based
[13] = Oral bioavailability in Beagle dog; assay type: ADME, organism-based, Canis lupus familiaris; conditions: in vivo
Mus musculus = species on record: Mus musculus; test: Inhibition of LPS-induced TNFalpha production in mouse endotoxemia model after 1 hr; assay type: functional
Outline: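 Mice given lipopolysaccharide together with graded oral gavage doses of inhibitor at t = 0 h. Animals euthanized 1 h post-dose and whole blood taken by cardiac puncture. TNF-α measured in plasma. ED50 calculated from the dose–response.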

Disintegrin and metalloproteinase domain-containing protein 17, sequence (O77636 whole entry, the tested form may be a part): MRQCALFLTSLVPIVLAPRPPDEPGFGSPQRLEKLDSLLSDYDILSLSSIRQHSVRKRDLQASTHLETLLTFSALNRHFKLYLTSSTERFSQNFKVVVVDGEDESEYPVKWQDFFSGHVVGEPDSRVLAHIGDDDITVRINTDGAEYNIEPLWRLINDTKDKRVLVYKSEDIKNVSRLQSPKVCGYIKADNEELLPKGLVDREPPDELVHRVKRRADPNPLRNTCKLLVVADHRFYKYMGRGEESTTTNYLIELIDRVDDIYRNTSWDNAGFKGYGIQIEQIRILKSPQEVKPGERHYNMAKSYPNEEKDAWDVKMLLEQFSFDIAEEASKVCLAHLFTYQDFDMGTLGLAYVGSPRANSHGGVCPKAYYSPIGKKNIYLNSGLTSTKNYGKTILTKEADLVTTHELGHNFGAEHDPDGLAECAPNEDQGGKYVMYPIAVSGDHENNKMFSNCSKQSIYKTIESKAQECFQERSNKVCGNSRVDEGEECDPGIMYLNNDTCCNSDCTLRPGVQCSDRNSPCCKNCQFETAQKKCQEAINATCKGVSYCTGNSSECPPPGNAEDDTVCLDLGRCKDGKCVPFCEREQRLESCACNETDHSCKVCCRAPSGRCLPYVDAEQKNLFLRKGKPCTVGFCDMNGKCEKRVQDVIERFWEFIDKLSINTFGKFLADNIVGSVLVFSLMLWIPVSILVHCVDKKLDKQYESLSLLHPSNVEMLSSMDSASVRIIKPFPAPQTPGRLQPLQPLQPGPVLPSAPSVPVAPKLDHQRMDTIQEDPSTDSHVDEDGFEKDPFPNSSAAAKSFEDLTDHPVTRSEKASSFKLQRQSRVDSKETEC
Matrix metalloproteinase-9, sequence (P14780 whole entry): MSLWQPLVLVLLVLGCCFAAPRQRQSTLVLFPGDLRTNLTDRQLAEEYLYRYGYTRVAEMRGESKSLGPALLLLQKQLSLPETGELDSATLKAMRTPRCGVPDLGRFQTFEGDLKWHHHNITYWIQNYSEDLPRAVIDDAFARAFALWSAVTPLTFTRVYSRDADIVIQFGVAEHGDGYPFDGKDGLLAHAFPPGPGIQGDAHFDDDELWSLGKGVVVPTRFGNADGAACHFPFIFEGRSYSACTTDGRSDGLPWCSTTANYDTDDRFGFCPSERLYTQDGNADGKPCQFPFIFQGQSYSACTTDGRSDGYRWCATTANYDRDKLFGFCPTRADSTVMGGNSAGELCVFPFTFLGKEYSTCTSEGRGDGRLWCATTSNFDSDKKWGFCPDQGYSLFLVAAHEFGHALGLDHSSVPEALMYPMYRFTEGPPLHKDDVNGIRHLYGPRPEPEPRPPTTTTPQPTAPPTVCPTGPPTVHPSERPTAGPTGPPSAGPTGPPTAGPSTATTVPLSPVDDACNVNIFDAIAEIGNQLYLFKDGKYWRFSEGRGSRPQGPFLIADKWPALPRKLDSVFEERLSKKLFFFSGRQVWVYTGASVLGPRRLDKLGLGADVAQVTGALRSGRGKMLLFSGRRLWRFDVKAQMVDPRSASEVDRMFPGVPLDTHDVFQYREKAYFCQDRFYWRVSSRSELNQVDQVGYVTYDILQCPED
72 kDa type IV collagenase, sequence (P08253 whole entry): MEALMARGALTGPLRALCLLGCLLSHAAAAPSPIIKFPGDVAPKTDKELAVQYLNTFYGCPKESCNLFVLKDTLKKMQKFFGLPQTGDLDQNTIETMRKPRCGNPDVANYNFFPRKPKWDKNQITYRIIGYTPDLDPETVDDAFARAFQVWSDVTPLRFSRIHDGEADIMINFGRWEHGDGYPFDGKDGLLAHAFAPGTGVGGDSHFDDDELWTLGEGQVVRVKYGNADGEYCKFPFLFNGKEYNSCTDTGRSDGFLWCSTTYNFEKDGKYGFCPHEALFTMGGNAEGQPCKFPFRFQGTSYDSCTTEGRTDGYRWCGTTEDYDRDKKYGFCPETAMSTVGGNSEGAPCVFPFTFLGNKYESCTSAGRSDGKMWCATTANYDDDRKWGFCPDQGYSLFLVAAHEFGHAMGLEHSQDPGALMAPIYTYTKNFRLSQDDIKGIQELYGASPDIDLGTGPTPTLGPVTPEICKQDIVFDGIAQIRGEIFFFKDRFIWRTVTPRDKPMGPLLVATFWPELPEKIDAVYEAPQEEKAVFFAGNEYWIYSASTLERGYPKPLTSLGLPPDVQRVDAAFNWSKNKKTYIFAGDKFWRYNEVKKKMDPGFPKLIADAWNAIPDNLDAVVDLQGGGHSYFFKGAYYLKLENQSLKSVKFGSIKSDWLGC

Structure (SMILES)	half-life [1]	clearance [2]	IC50 [3]	AUC [4]	Ki [5]	Papp [6]	Vd [7]	Ki (Interstitial collagenase)	Tmax [8]	bioavailability [9]	AUC [10]	half-life [11]	Ki [12]	IC50 (Blood)	bioavailability [13]	ED50 (Mus musculus)
Cc1cc(COc2ccc(C(=O)N[C@@H]3C[C@]4(CCCO4)C[C@@H]3C(=O)NO)cc2)c2ccccc2n1	6.9 h	13.3 mL/min/kg	1 nM	3.85 µM·h	1250 nM	1.5 ×10⁻⁶ cm/s	1.4 L/kg	> 4950 nM	0.25 h	35%	10.9 µM·h	1.9 h	1920 nM	143 nM	–	–
Cc1cc(COc2ccc(C(=O)N[C@@H]3C[C@@]4(CCCO4)C[C@@H]3C(=O)NO)cc2)c2ccccc2n1	4.2 h	11.7 mL/min/kg	1 nM	3.93 µM·h	1450 nM	5.7 ×10⁻⁶ cm/s	0.3 L/kg	> 4950 nM	0.1 h	31%	12.6 µM·h	1.3 h	1360 nM	108 nM	68%	1 mg/kg
